Laboratory results as given in ChEMBL document CHEMBL4665880, “Dihydrobenzoxazinone derivatives as aldose reductase inhibitors with antioxidant activity” (Bioorg Med Chem, 2020).

Legend:
[1] = Antioxidant activity assessed as DPPH radical scavenging activity at 10 uM relative to control; assay type: functional
Method in brief: (§1)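 DPPH (0.025 mg/mL stock in methanol, 1 mL) mixed with 1.9 mL methanol and 100 µL methanolic compound or Trolox, giving final 100, 10, 5 and 1 µM. Absorbance at 517 nm read after reaching steady state; scavenging % = (1 − (A sample − A blank)/A control)×100, blank being compound in methanol, control DPPH in methanol. Triplicate.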

[2] = Antioxidant activity assessed as DPPH radical scavenging activity at 100 uM relative to control; assay type: functional; method in brief: as §1
Rattus norvegicus = species on record: Rattus norvegicus; assay: Selectivity index, ratio of IC50 for rat kidney ALR1 to IC50 for rat lens ALR2
[3] = Antioxidant activity assessed as superoxide anion radical scavenging activity incubated for 40 mins by spectrophotometric method; assay type: functional
Method in brief: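 Incubation at 37 °C for 40 min, then 2 mL chromogenic reagent added; after 10 min standing, absorbance read at 550 nm. Activity (U/µmol) = (A control − A sample)/(A control − A blank) ×150 ÷ sample concentration (µM); control ascorbic acid 150 mg/L, blank distilled water. Triplicate.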

[4] = molecular target: Aldo-keto reductase family 1 member A1 (Rattus norvegicus, UniProt P51635); assay: Inhibition of rat kidney ALR1 using […] as substrate preincubated for 4 mins at 37 degC followed by substrate addition and measured after 4 mins in presence of NADPH; assay type: tissue-based
Aldo-keto reductase family 1 member A1, sequence (P51635 whole entry, looked up): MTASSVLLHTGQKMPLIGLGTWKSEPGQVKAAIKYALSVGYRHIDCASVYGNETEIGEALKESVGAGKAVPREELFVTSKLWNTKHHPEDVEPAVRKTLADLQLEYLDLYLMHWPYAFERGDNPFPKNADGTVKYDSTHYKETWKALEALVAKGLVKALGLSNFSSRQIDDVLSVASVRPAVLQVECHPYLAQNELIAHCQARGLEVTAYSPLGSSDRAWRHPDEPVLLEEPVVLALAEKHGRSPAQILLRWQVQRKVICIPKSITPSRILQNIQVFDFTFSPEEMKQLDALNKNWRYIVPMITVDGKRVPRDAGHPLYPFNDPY
Method in brief: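 Rat kidney enzyme extract with 0.12 mM NADPH, 0.1 M sodium phosphate pH 7.2 and inhibitor in DMSO, preincubated 4 min at 37 °C; reaction started with sodium D-[…] (20 mM stock) and monitored 4 min. Corrected for nonenzymatic NADPH oxidation. Tested 100 µM to 10 nM, three replicates per concentration; IC50 from linear log(dose)–response fit (r² > 0.95).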

[5] = molecular target: Aldo-keto reductase family 1 member B1 (Rattus norvegicus, UniProt P07943); assay: Inhibition of rat lens ALR2 using D,L-glyceraldehyde as substrate preincubated for 5 mins at 30 degC followed by substrate addition and measured after 4 mins in presence of NADPH; assay type: tissue-based
[6] = Antioxidant activity assessed as DPPH radical scavenging activity at 1 uM relative to control; assay type: functional; method in brief: as §1
[7] = Antioxidant activity assessed as DPPH radical scavenging activity at 5 uM relative to control; assay type: functional; method in brief: as §1
Brain = assay: Antioxidant activity in rat brain homogenate assessed as inhibition of FeCl3/ascorbic acid-induced lipid peroxidation by measuring MDA level at 100 uM after 30 mins by thiobarbituric acid based spectrophotometric method relative to control; assay type: functional, tissue-based
Method in brief: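 Fresh rat brain homogenized 25% in ice-cold saline, spun 3000 rpm 10 min; supernatant incubated with compound (100 µM), […] at 37 °C for 30 min. MDA measured by TBA kit: boiled 95 °C 40 min, iced, centrifuged, read at 532 nm. Methanol used as control vehicle. Triplicate.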

Compound | inhibition [1] | inhibition [2] | Ratio IC50 (Rattus norvegicus) | Activity [3] | IC50 [4] | IC50 [5] | inhibition [6] | inhibition [7] | inhibition (Brain)
O=C(O)CN1CC(=O)Oc2c(/C=C/c3ccccc3)cccc21 | 84.2% | 86.5% | 9.11 | 0.81 U/µM | 2810 nM | 308 nM | 12% | 43.6% | 75.8%
O=C(O)CN1CC(=O)Oc2ccccc21 | 65.6% | 92.8% | 7.1 | 0.73 U/µM | 13700 nM | 1930 nM | 7.17% | 23.1% | 72.2%
COc1ccc(-c2cccc3c2OC(=O)CN3CC(=O)O)cc1 |  |  |  |  |  | 774 nM |  |  | 
O=C(O)CN1CC(=O)Oc2c(/C=C/c3ccc(-c4ccccc4)cc3)cccc21 |  |  |  |  |  | 281 nM |  |  | 
O=Cc1ccc(-c2cccc3c2OC(=O)CN3CC(=O)O)cc1 |  |  |  |  |  | 1050 nM |  |  | 
COc1cc(/C=C/c2cccc3c2OC(=O)CN3CC(=O)O)ccc1O | 85% | 93.1% | 24 | 1.02 U/µM | 4500 nM | 188 nM | 18.2% | 57.8% | 80.7%
O=C(O)CN1CC(=O)Oc2c(-c3ccccc3)cccc21 | 36.5% | 91.3% |  |  |  | 3340 nM | 6.12% | 13.2% | 
Cc1ccc(/C=C/c2cccc3c2OC(=O)CN3CC(=O)O)cc1 |  |  |  |  |  | 220 nM |  |  | 
O=C(O)CN1CC(=O)Oc2c(/C=C/c3ccc(C(F)(F)F)cc3)cccc21 | 89.2% | 91.3% | 23.7 |  | 3270 nM | 138 nM | 9.92% | 44.3% | 
O=C(O)CN1CC(=O)Oc2c(/C=C/c3ccc([N+](=O)[O-])cc3)cccc21 |  |  |  |  |  | 262 nM |  |  | 
CC(C)(C)c1ccc(/C=C/c2cccc3c2OC(=O)CN3CC(=O)O)cc1 |  |  | 3.93 |  | 669 nM | 170 nM |  |  | 
CC(/C=C1\SC(=S)N(CC(=O)O)C1=O)=C\c1ccccc1 |  |  |  |  | 1200 nM |  |  |  | 
O=C(O)CN1CC(=O)Oc2c(/C=C/c3ccc(O)cc3)cccc21 | 87.5% | 93.2% | 60.6 | 1.07 U/µM | 4990 nM | 82 nM | 14.7% | 57.4% | 81.7%
O=C(O)CN1CC(=O)Oc2c(/C=C/c3ccc(F)cc3)cccc21 | 90% | 92.6% | 25.7 | 0.79 U/µM | 4280 nM | 167 nM | 12.6% | 57.1% | 74.8%
COc1ccc(/C=C/c2cccc3c2OC(=O)CN3CC(=O)O)cc1 |  |  |  |  |  | 208 nM |  |  | 
Cc1c(C)c2c(c(C)c1O)CCC(C)(C(=O)O)O2 (stereo not drawn) | 82.6% | 94.6% |  | 1.13 U/µM |  |  | 10.2% | 47.8% | 75.5%
